Test results published in ChEMBL document CHEMBL2046298, “Lead optimization of purine based orally bioavailable Mps1 (TTK) inhibitors” (Bioorg Med Chem Lett, 2012).

Tests used:
[1] = AUC in CD-1 mouse at 10 mg/kg, po; type: ADME, organism-based; set-up: dose 10 mg/kg, route oral; details: plasma
Outline: (§1)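 CD-1 mice given 10 mg/kg orally in a DMA/PEG 400 solution formulation; matched IV arm at 2.5 mg/kg in DMA/PEG 400 for %F.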

[2] = Plasma concentration in CD-1 mouse at 10 mg/kg, po measured at 4 hrs; type: ADME, organism-based; set-up: dose 10 mg/kg, route oral
Outline: (§2)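 Abbreviated PK screen: CD-1 mice dosed orally at 10 mg/kg in DMA/PEG 400 solution; plasma levels determined at 4 and 8 h post-dose.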

[3] = Plasma concentration in CD-1 mouse at 10 mg/kg, po measured at 8 hrs; type: ADME, organism-based; set-up: dose 10 mg/kg, route oral; outline: as §2
[4] = Cmax in CD-1 mouse at 10 mg/kg, po; type: ADME, organism-based; set-up: dose 10 mg/kg, route oral; details: in vivo; outline: as §1
[5] = Oral bioavailability in CD-1 mouse at 10 mg/kg; type: ADME, organism-based; details: in vivo; outline: as §1
[6] = Apparent permeability of the compound by PAMPA; type: ADME

Row | AUC [1] | concentration at 4 h [2] | concentration at 8 h [3] | Cmax [4] | bioavailability [5] | Papp [6] | SMILES
1 | 10700 ng·h/mL | 435 ng/mL | 187 ng/mL | 2600 nM | > 83% | – | COc1cc(N2CCC(CN3CCOCC3)CC2)ccc1Nc1nc(NC2CCCCC2)c2nc[nH]c2n1
2 | 1710 ng·h/mL | 105 ng/mL | 44.2 ng/mL | 2600 nM | 31% | – | COc1cc(N2CCC(N3CCOCC3)CC2)ccc1Nc1nc(NC2CCCCC2)c2nc[nH]c2n1
3 | – | 16.7 ng/mL | 1.68 ng/mL | – | – | – | COc1cc(N2CCC(C(=O)N3CCOCC3)CC2)ccc1Nc1nc(NC2CCCCC2)c2nc[nH]c2n1
4 | 1650 ng·h/mL | 97 ng/mL | 20.9 ng/mL | 1400 nM | 23.1% | – | COc1cc(N2CCC(CC(=O)N3CCOCC3)CC2)ccc1Nc1nc(NC2CCCCC2)c2nc[nH]c2n1

The next lines start with the molecule.

Row | SMILES | AUC [1] | concentration at 4 h [2] | concentration at 8 h [3] | Cmax [4] | bioavailability [5] | Papp [6]
5 | Cc1cc(N2CCOCC2)ccc1Nc1nc(NC2CCCCC2)c2nc[nH]c2n1 | – | – | – | – | 20% | –
6 | COc1cc(N2CCN(Cc3ccccn3)CC2)ccc1Nc1nc(NC2CCCCC2)c2nc[nH]c2n1 | – | 66.3 ng/mL | 2.9 ng/mL | – | – | –
7 | COc1cc(N2CCN(C(=O)N3CCC(O)C3)CC2)ccc1Nc1nc(NC2CCCCC2)c2nc[nH]c2n1 (stereo not drawn) | – | – | – | – | – | impermeable
8 | COc1cc(N2CCC(CC(=O)N3CCCC3)CC2)ccc1Nc1nc(NC2CCCCC2)c2nc[nH]c2n1 | 1770 ng·h/mL | 138 ng/mL | 69.2 ng/mL | 1800 nM | 36% | –
9 | COc1cc(N2CCC(CC(=O)N3CCN(C)CC3)CC2)ccc1Nc1nc(NC2CCCCC2)c2[nH]cnc2n1 | 547 ng·h/mL | 180 ng/mL | 39.9 ng/mL | 300 nM | 6.9% | –
10 | COc1cc(N2CCN(S(=O)(=O)CCCN3CCOCC3)CC2)ccc1Nc1nc(NC2CCCCC2)c2nc[nH]c2n1 | 1730 ng·h/mL | 156 ng/mL | 17.5 ng/mL | 1000 nM | 17.9% | –
11 | COc1cc(N2CCC(CC(=O)N3CCC(N(C)C)C3)CC2)ccc1Nc1nc(NC2CCCCC2)c2nc[nH]c2n1 (stereo not drawn) | – | – | – | – | – | impermeable
12 | COc1cc(N2CCN(C(=O)N3CCN(C)CC3)CC2)ccc1Nc1nc(NC2CCCCC2)c2[nH]cnc2n1 | – | – | – | – | – | impermeable
